# Legend:
# Bacillus cereus = assay: In vitro antibacterial activity measured as minimum inhibitory concentration was evaluated on Bacillus cereus ATCC 11778 (Bc).; format: functional; settings: Bacillus cereus, ATCC 11778; read-out: MIC
# Method in brief: (§1)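 Serial 2-fold agar dilution in Mueller Hinton medium, run side by side with reference quinolones. Inoculum 10^5 cfu/mL; compound range 0.007–16 µg/mL.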
# Bacillus subtilis = assay: In vitro antibacterial activity measured as minimum inhibitory concentration was evaluated on Bacillus subtilis ATCC 6633(Bs).; format: functional; settings: Bacillus subtilis, ATCC 6633; read-out: MIC; method in brief: as §1
# Enterobacter cloacae = assay: In vitro antibacterial activity measured as minimum inhibitory concentration, was evaluated on Enterobacter cloacae ATCC 23355 (Ecl).; format: functional; settings: Enterobacter cloacae, ATCC 23355; read-out: MIC
# Klebsiella pneumoniae = assay: In vitro antibacterial activity measured as minimum inhibitory concentration was evaluated on klebsiella pneumoniae ATCC 10031 (Kp).; format: functional
# Method in brief: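 Serial 2-fold agar dilution in Mueller Hinton medium, run side by side with reference quinolones.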
# Pseudomonas aeruginosa [1] = assay: In vivo efficacy as ED50 against Pseudomonas aeruginosa HS-116 by oral administration in mice.; format: functional; settings: Pseudomonas aeruginosa, po; read-out: ED50
# Method in brief: (§2)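 Mice, 4 groups of 10, infected intraperitoneally with slightly more than the LD100 of the organism. A single oral dose was given immediately after infection, with four doses (one per group) chosen from in vitro activity. Survival was scored after one week. ED50 (total dose, mg/kg, protecting 50%) was interpolated among group survival rates.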
# Staphylococcus aureus [2] = assay: In vivo efficacy as ED50 against Staphylococcus aureus HS-93 by oral administration in mice.; format: functional; method in brief: as §2
# Escherichia coli [3] = assay: In vivo efficacy as ED50 against Escherichia coli HM-42 by oral administration in mice.; format: functional; settings: Escherichia coli, po; read-out: ED50; method in brief: as §2
# Proteus vulgaris = assay: In vitro antibacterial activity measured as minimum inhibitory concentration was evaluated on proteus vulgaris ATCC 8427 (Pv).; format: functional; method in brief: as §1
# Pseudomonas aeruginosa [4] = assay: In vitro antibacterial activity measured as minimum inhibitory concentration was evaluated on Pseudomonas aeruginosa ATCC 10145 (Pa).; format: functional; settings: Pseudomonas aeruginosa, ATCC 10145; read-out: MIC; method in brief: as §1
# Staphylococcus aureus [5] = assay: In vitro antibacterial activity measured as minimum inhibitory concentration was evaluated on Staphylococcus aureus ATCC 25178 (Sa).; format: functional; settings: Staphylococcus aureus, ATCC 25178; read-out: MIC; method in brief: as §1
# [6] = test system: Staphylococcus epidermidis; assay: In vitro antibacterial activity measured as minimum inhibitory concentration was evaluated on Staphylococcus epidermidis ATCC 155-1 (Se).; format: functional; settings: Staphylococcus epidermidis, ATCC 155-1; read-out: MIC; method in brief: as §1
# Enterococcus faecalis = assay: In vitro antibacterial activity measured as minimum inhibitory concentration was evaluated on Streptococcus faecalis ATCC 10541 (Sf).; format: functional; settings: Enterococcus faecalis, ATCC 10541; read-out: MIC; method in brief: as §1
# Escherichia coli [7] = assay: In vitro antibacterial activity measured as minimum inhibitory concentration, was evaluated on Escherichia coli ATCC 23559(Ec).; format: functional; settings: Escherichia coli, ATCC 23559; read-out: MIC; method in brief: as §1
# Morganella morganii = assay: In vitro antibacterial activity measured as minimum inhibitory concentration was evaluated on morganella morganii ATCC 8019 (Mm).; format: functional; settings: Morganella morganii, ATCC 8019; read-out: MIC; method in brief: as §1
# [8] = mouse, in vivo, po, 50 mg/kg
# [9] = Klebsiella pneumoniae, ATCC 10031, read-out: MIC
# [10] = Proteus vulgaris, ATCC 8427, read-out: MIC
# [11] = Staphylococcus aureus, po, read-out: ED50
MIC (Bacillus cereus) [µg/mL],MIC (Bacillus subtilis) [µg/mL],MIC (Enterobacter cloacae) [µg/mL],MIC (Klebsiella pneumoniae) [µg/mL],MIC (Proteus vulgaris) [µg/mL],MIC (Pseudomonas aeruginosa [4]) [µg/mL],MIC (Staphylococcus aureus [5]) [µg/mL],MIC [6] [µg/mL],MIC (Enterococcus faecalis) [µg/mL],MIC (Escherichia coli [7]) [µg/mL],MIC (Morganella morganii) [µg/mL],MIC (Klebsiella pneumoniae; [9]) [µg/mL],MIC (Proteus vulgaris; [10]) [µg/mL],AUC [8] [ng·h/mL],Compound,ED50 (Pseudomonas aeruginosa [1]) [mg/kg],ED50 (Staphylococcus aureus [2]) [mg/kg],ED50 (Escherichia coli [3]) [mg/kg],ED50 (Staphylococcus aureus [2]; [11]) [mg/kg]
0.12,0.06,0.06,0.12,0.25,1,0.12,0.12,1,0.06,0.12,,,,C[C@@H]1[C@H](N)CN1c1c(F)cc2c(=O)c(C(=O)O)cn(C3CC3)c2c1F (stereo in doubt; 23),123,18.6,6.2,
0.25,0.06,0.12,,,2,0.5,0.25,2,0.12,0.25,0.06,0.5,22300,C[C@@H]1[C@@H](N)CN1c1nc2c(cc1F)c(=O)c(C(=O)O)cn2C1CC1,,,,
0.12,0.06,0.06,,,1,0.12,0.12,1,0.06,0.12,0.06,0.5,,CC1C(N)CN1c1c(F)cc2c(=O)c(C(=O)O)cn(-c3ccc(F)cc3F)c2c1F (centres undefined),61,,2.3,10
,,,,,,,,,,,,,2300,O=C(O)c1cn(C2CC2)c2cc(N3CCNCC3)c(F)cc2c1=O [CIPROFLOXACIN],70,,3,
1,0.25,0.25,,,4,1,1,2,0.25,0.5,0.25,1,2200,C[C@@H]1[C@@H](N)CN1c1cc2c(cc1F)c(=O)c(C(=O)O)cn2C1CC1,,,,
0.06,0.015,0.06,,,0.5,0.06,0.12,0.5,0.06,,0.015,0.5,38200,"C[C@H]1[C@H](N)CN1c1nc2c(cc1F)c(=O)c(C(=O)O)cn2-c1ccc(F)cc1F (single isomer, unassigned)",156,,4.2,6.6
0.5,0.12,0.25,,,4,0.5,0.5,0.25,0.25,0.25,2,0.25,,C[C@@H]1[C@@H](N)CN1c1c(F)cc2c(=O)c(C(=O)O)cn(C3CC3)c2c1Cl,147,,18.4,19.1
0.015,0.015,0.015,,,0.12,0.06,0.06,0.12,0.015,0.015,0.015,,4000,"C[C@H]1[C@H](N)CN1c1cc2c(cc1F)c(=O)c(C(=O)O)cn2C1CC1 (single isomer, unassigned)",100,,2.9,17
0.25,0.06,0.06,,,0.5,0.12,0.25,0.25,0.25,0.06,0.25,0.25,12500,CCn1cc(C(=O)O)c(=O)c2c(N)c(F)c(N3C[C@H](N)[C@H]3C)c(F)c21,,,,

# Source: ChEMBL document CHEMBL1128288, “7-Azetidinylquinolones as antibacterial agents. 3. Synthesis, properties and structure-activity relationships of the stereoisomers containing a 7-(3-amino-2-methyl-1-azetidinyl) moiety” (J Med Chem, 1995)
